Data on 13 compounds can be found in ChEMBL document CHEMBL1649388, “Imidazo[2,1-b]thiazole carbohydrate derivatives: Synthesis and antiviral activity against Junin virus, agent of Argentine hemorrhagic fever” (Eur J Med Chem, 2011).

Series [1] in a line: (§1) Cytotoxicity against african green monkey Vero cells after 48 hrs by MTT assay. The following applies: chlorocebus sabaeus, Vero cells. It is filed as cell-based, Chlorocebus sabaeus. A digest of the protocol:
(§2)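 Confluent Vero cultures were exposed to a range of compound concentrations, three wells per concentration, for 48 h at 37 °C. Viability was read by MTT at 595 nm. CC₅₀ is the concentration reducing MTT signal by 50% versus untreated controls. Mean of three determinations.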
For orientation: Tetrazolium dyes change colour on reduction, which living cells bring about.

For series [2], the system named is Junin virus. In words: Antiviral activity against Junin virus IV4454 infected in african green monkey Vero cells assessed as reduction in virus yield after 48 hrs by plaque assay. The class given is functional, organism-based. The following applies: Mammarenavirus juninense.
Series [3] in a line: Selectivity index, ratio of CC50 for african green monkey Vero cells to EC50 for Junin virus IV4454 infected in african green monkey Vero cells. The class given is toxicity, cell-based. The following applies: read-out: Selectivity Index.
Another series deals with Vero. The description is as §1. The following applies: Chlorocebus sabaeus, Vero, 48 h. It is filed as cell-based, Chlorocebus sabaeus. A digest of the protocol:
as §2

In series [4] the test system is Junin virus. Nature of the series: Antiviral activity against Junin virus IV4454 infected in african green monkey Vero cells assessed as reduction in virus yield treated for 1.5 hrs before viral infection measured by plaque assay relative to control. The following applies: Mammarenavirus juninense. It is filed as functional, organism-based.
Series [5] concerns Junin virus. Nature of the series: Antiviral activity against Junin virus IV4454 infected in african green monkey Vero cells assessed as reduction in virus yield at 50 to 200 uM treated for 1.5 hrs before viral infection measured by plaque assay relative to control. The class given is functional, Mammarenavirus juninense.

In general, CC50 refers to the concentration at which the toxic effect on the cells reaches its halfway point. For orientation: EC50 means the concentration at which the effect is half-maximal. Consider `CO[C@@H]1[C@H]2OC(C)(C)O[C@H]2O[C@@H]1C(=O)c1cn2cc(C(=O)c3ccccc3)nc2s1`, for which the CC50 at 48 h in series [1] is greater than 400 µM. In addition, the 50% effective concentration (EC50) in the series with Junin virus [2] came out at 12.3 µM. The selectivity ratio in series [3] was greater than 32.5.
Turning to `COC1[C@@H](C(=O)c2cnc3sc(C(=O)c4ccccc4)cn23)O[C@@H]2OC(C)(C)O[C@H]12` (single isomer, unassigned), the CC50 at 48 h in series [1] is greater than 400 µM. The EC50 in the series with Junin virus [2] was 18.5 µM. Moreover, in series [3], the selectivity ratio was greater than 21.6.
`CO[C@@H]1[C@H]2OC(C)(C)O[C@H]2O[C@@H]1C(=O)c1cnc2sc(C(=O)c3ccc(Cl)cc3)cn12` yielded a CC50 at 48 h in series [1] of 371 µM. Also, the EC50 with Junin virus [2] turned out to be 0.8 µM. Besides, the selectivity ratio in series [3] was determined as 464.
On the same counts, the results for `CC(=O)O[C@@H]1[C@H]2OC(C)(C)O[C@H]2O[C@@H]1C(=O)c1cnc2sc(C(=O)c3ccccc3)cn12` are greater than 400 µM, 7.9 µM and greater than 50.6.
Turning to `CO[C@@H]1[C@H]2OC(C)(C)O[C@H]2O[C@@H]1C(=O)c1cn2cc(C(=O)c3ccc(Cl)cc3)nc2s1`, the CC50 at 48 h in series [1] was greater than 400 µM. The EC50 in the series with Junin virus [2] was 11.9 µM. Moreover, the selectivity ratio in series [3] is greater than 33.6.
Consider `CC(=O)O[C@@H]1[C@H]2OC(C)(C)O[C@H]2O[C@@H]1C(=O)c1cnc2sc(C(=O)c3ccc(Br)cc3)cn12`, for which the CC50 at 48 h in series [1] was determined as 139 µM. Further, in the series on Junin virus [2], the EC50 was 5.6 µM. Besides, in series [3], the selectivity ratio was found to be 24.8.
`CO[C@@H]1[C@H]2OC(C)(C)O[C@H]2O[C@@H]1C(=O)c1cn2cc(C(=O)c3ccc(F)cc3)nc2s1` yielded a CC50 at 48 h in series [1] greater than 400 µM. In addition, the EC50 in the series with Junin virus [2] is 2.9 µM. For the same compound, in series [3], the selectivity ratio is greater than 138.
As a reminder, the IC50 is the concentration that gives 50% inhibition. `NC(=O)c1ncn([C@@H]2O[C@H](CO)[C@@H](O)[C@H]2O)n1` [RIBAVIRIN] returned an IC50 in the series with Vero greater than 400 µM. For the same compound, the EC50 with Junin virus [2] stood at 18.5 µM. Further, in series [3], the selectivity ratio was greater than 21.6.
`CC(=O)O[C@@H]1[C@H]2OC(C)(C)O[C@H]2O[C@@H]1C(=O)c1cnc2sc(C(=O)c3ccc(Cl)cc3)cn12`: in series [1], the CC50 at 48 h was determined as 70 µM. Also, in the series with Junin virus [2], the EC50 turned out to be 7.5 µM. Further, the selectivity ratio in series [3] turned out to be 9.3.
Take `COC1[C@@H](C(=O)c2cnc3sc(C(=O)c4ccc(Br)cc4)cn23)O[C@@H]2OC(C)(C)O[C@H]12` (single isomer, unassigned): the CC50 at 48 h in series [1] stood at 295 µM. Further, the EC50 with Junin virus [2] worked out at 1.1 µM. Besides, the selectivity ratio in series [3] was determined as 268. For the same compound, in the series on Junin virus [4], the inhibition result is “Dose-dependent effect”. In the series with Junin virus [5], the “fold change (FC)” value is 15.
`CO[C@@H]1[C@H]2OC(C)(C)O[C@H]2O[C@@H]1C(=O)c1cnc2sc(C(=O)c3ccc(F)cc3)cn12` had a CC50 at 48 h in series [1] greater than 400 µM. In addition, the EC50 in the series on Junin virus [2] came to 78.3 µM. Moreover, the selectivity ratio in series [3] is greater than 5.1.
`CC(=O)O[C@@H]1[C@H]2OC(C)(C)O[C@H]2O[C@@H]1C(=O)c1cnc2sc(C(=O)c3ccc(F)cc3)cn12` registered a CC50 at 48 h in series [1] greater than 400 µM. The EC50 with Junin virus [2] was 4.9 µM. In addition, the selectivity ratio in series [3] was greater than 81.6.
In series [1], `CO[C@@H]1[C@H]2OC(C)(C)O[C@H]2O[C@@H]1C(=O)c1cn2cc(C(=O)c3ccc(Br)cc3)nc2s1` showed a CC50 at 48 h of 351 µM. Moreover, in the series with Junin virus [2], the EC50 came out at 4.3 µM. Moreover, the selectivity ratio in series [3] is 81.6.
